Among the data in PubChem BioAssay AID588365 (Broad Institute, 2011) are activity change, negative = cytotoxicity and AC50 values, retold here.

The structures appear in SMILES notation. Active and inactive are the calls of the source.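 How the source made its calls: active means compounds lowering cell ATP signal whose fitted half-maximal concentration is at most ten times the top tested dose; inconclusive means flat curve losing 30 to 70 percent, or poor fit; inactive means the rest.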

Test system in the first assay: not listed separately
The assay is described as follows: viability loss of HeLa cells by ATP content – CellTiter-Glo, 24 h, dry powder, cytotoxicity control, dose response (AID 588365). As to conditions: HeLa viability, CellTiter-Glo ATP luminescence, 24 h; at 35 µM (top of the series). Summed up: (§1)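 Test system: human HeLa cell line, viability by cellular ATP. Medium: phenol-red-free DMEM, 10% FBS. Incubation: 24 h compound exposure, 37 °C, then 10 min reagent, RT. Technique: luminescence of cellular ATP with CellTiter-Glo reagent.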
(In general: In ATP-based viability assays light output follows the ATP content of the culture.)
In the case of `O=C(O)CC(C(=O)O)N1C(=O)/C(=C/C=C/c2ccco2)SC1=S` (stereo unspecified), the activity change, negative = cytotoxicity was 4.8% (inactive).

In the case of `CCC(=O)Oc1ccc2c(c1)O/C(=C\c1ccco1)C2=O`, the activity change, negative = cytotoxicity was -1.46% (inactive).

As to `CC1(C)[C@@H](O[C@H]2O[C@H](C(=O)O)[C@@H](O)[C@H](O)[C@H]2O[C@@H]2O[C@H](C(=O)O)[C@@H](O)[C@H](O)[C@H]2O)CC[C@]2(C)[C@H]3C(=O)C=C4[C@@H]5C[C@@](C)(C(=O)O)CC[C@]5(C)CC[C@@]4(C)[C@]3(C)CC[C@@H]12`, the activity change, negative = cytotoxicity is -1.78% (inactive).

On to `Clc1ccc(-c2nnc3sc(-c4ccc(Br)o4)nn23)cc1`, for which the activity change, negative = cytotoxicity is -0.723% (inactive).

As for `CN(C)S(=O)(=O)c1cc(C(=O)NC2CCSc3ccccc32)ccc1Cl` (stereo unspecified), the activity change, negative = cytotoxicity is -9.03% (inactive).

For `O=C(O)CCCCCn1c(SCC(=O)c2ccc(O)c(O)c2)nc2ccsc2c1=O`, the activity change, negative = cytotoxicity was -3.5% (inactive).

Turning to `O=C1CCCC(O)=C1N=Nc1ccc(C(=O)O)cc1`, the activity change, negative = cytotoxicity was -7.5% (inactive).

`O=C1/C(=C/c2ccco2)Oc2c1ccc(O)c2CN1CCCCC1`: the activity change, negative = cytotoxicity is 4.06% (inactive).

For the compound `Nc1c(C(=O)Nc2ccccc2F)sc2nc(Cc3ccccc3)cc(C(F)(F)F)c12`, the activity change, negative = cytotoxicity was 0.381% (inactive).

Regarding `Nc1c(/C=C2\C=CC(=O)C(O)=C2)c(=O)nc2sc(CC(=O)N3CCCCC3)nn12`, the activity change, negative = cytotoxicity is -8.24% (inactive).

`COC(=O)c1ccccc1NC(=O)CCS(=O)(=O)c1ccc(Br)cc1`: the activity change, negative = cytotoxicity was -2.03% (inactive).

For the compound `O=C(O)C1Nc2c(O)cc(Cl)c([N+](=O)[O-])c2C2C=CCC12` (stereo unspecified), the activity change, negative = cytotoxicity is -4.48% (inactive).

`CSc1ccc(/C=N/Nc2cccc(C(=O)O)c2)cc1`: the activity change, negative = cytotoxicity was -3.96% (inactive).

For the compound `CC1=NN(c2cccc(C(=O)O)c2)C(=O)/C1=C\C=C\c1ccco1`, the activity change, negative = cytotoxicity is -14.3% (inactive).

The subject of a further assay is HeLa viability, CellTiter-Glo ATP luminescence, 24 h. The description is as above.
Conditions: not given
The method in brief: as §1
In general, AC50 refers to the concentration giving half of the maximal activity seen. For `O=c1c(O)cccc2cc(O)c(O)c(O)c12`, the AC50 was 16.1 µM.

For `O=C(O)CCNc1ccc(NCCC(=O)O)c2c1C(=O)c1ccccc1C2=O`, the AC50 was 36.1 µM.
